Measurements: ChEMBL document CHEMBL1139031, “Synthesis and insecticidal activity of fluorinated 2-(2,6-dichloro-4-trifluoromethylphenyl)-2,4,5,6-tetrahydrocyclopentapyrazoles” (Bioorg Med Chem Lett, 2006)
pIC50: −log10 of the molar value.

Assays:
[1] = Selectivity for housefly GABA receptor over mouse GABA receptor
Musca domestica [2] = test: Insecticidal activity against housefly at 100 mM by contact assay; assay type: functional; settings: for LC50: Musca domestica, read-out: LD50 (the source's name)
Summary of the method: (§1)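 Newly emerged houseflies were CO2-sedated and fed 10% sucrose for 2–4 h. Compound in DMSO with isopropanol was rolled to coat glass tubes and air-dried for 24–48 h, with a DMSO-only control. Twenty flies, sedated by refrigeration at 0–4 °C, were placed in each tube. Healthy, moribund and dead flies were counted after 24 h.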

[3] = biological target: GABA-A receptor; anion channel; test: Binding affinity to mouse brain GABA receptor
Summary of the method: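 Displacement of [3H]EBOB (5.2 nM, 38 Ci/mmol) from neuronal membranes (0.5–1.0 mg/mL), housefly or mouse brain, in ice-cold 10 mM phosphate, 300 mM NaCl, pH 7.5. Compound added from DMSO. Membrane-free wells served as controls. Incubated 45 min at 24 °C, then filtered on polyethylenimine-soaked glass fiber and bound radioactivity counted. IC50 (50% of maximal inhibition) taken from 24–48 concentrations.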

GABA receptor subunit = biological target: T1, GABA receptor subunit (Musca domestica, UniProt Q75NA5); test: Displacement of [3H]EBOB from housefly neuronal membrane GABA receptor
T1 sequence (Q75NA5 whole entry): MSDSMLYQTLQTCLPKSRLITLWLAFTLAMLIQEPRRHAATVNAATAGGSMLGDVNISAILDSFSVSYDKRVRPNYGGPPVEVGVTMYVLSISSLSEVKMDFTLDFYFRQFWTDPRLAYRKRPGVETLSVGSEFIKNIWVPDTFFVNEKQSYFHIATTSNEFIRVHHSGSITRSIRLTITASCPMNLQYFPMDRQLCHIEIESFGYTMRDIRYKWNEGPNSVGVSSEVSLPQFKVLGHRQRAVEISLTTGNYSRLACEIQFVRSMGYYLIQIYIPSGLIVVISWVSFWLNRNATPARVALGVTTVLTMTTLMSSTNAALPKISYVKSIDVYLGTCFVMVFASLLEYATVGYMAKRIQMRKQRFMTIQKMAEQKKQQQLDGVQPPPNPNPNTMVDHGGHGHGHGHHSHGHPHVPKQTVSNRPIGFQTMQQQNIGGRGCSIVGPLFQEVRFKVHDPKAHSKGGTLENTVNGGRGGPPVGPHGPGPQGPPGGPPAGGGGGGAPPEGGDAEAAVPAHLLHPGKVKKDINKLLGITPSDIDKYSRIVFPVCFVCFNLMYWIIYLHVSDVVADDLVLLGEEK
Summary of the method: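 Housefly neuronal membranes (0.5–1.0 mg/mL in added buffer) with 5.2 nM [3H]EBOB in ice-cold 10 mM phosphate, 300 mM NaCl, pH 7.5; DMSO compound solutions. Incubated 45 min at 24 °C, then filtered on polyethylenimine-soaked glass fiber; bound radioactivity counted. Membrane-free wells served as controls. Actives were retested at 24–48 final concentrations, and IC50 was taken at 50% of maximal inhibition.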

Ctenocephalides felis [4] = test: Insecticidal activity against heterozygous S/A flea by contact assay; assay type: functional
Ctenocephalides felis [5] = test: Insecticidal activity against cyclodiene resistant allele-homozygous serine S/S flea by contact assay; assay type: functional
Summary of the method: (§2)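 Contact vial assay with cat fleas of the cyclodiene-resistant homozygous serine (CO) or sensitive homozygous alanine (ARC) strain. Compound in DMSO was dried onto a glass-fiber disk for 24–48 h, and a DMSO-only disk was the control. Twenty newly emerged fleas, sedated at 0–4 °C, were sealed in each vial and held in the dark. Dead fleas were counted after 24 h, and percentage mortality was calculated.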

Ctenocephalides felis [6] = test: Insecticidal activity against ARC sensitive homozygous alanine A/A flea at 100 mM by contact assay; assay type: functional; summary of the method: as §2
[7] = (§3) Half life in mouse liver microsome; assay type: ADME; settings: liver microsomes
Canis familiaris [8] = organism: Canis familiaris; test: Clearance in dog; assay type: ADME, organism-based, Canis lupus familiaris; settings: in vitro
Mus musculus [9] = organism: Mus musculus; test: Clearance in mouse; assay type: ADME, organism-based; settings: in vitro
Canis familiaris [10] = organism: Canis familiaris; test: (§4) Half life in dog liver microsome; assay type: ADME, Canis lupus familiaris; settings: microsomes
Musca domestica [11] = test: Insecticidal activity against housefly by contact assay; assay type: functional; parameters: concentration or dose not given beside the values; summary of the method: as §1
Ctenocephalides felis [12] = test: Insecticidal activity against cyclodiene resistant allele-homozygous serine S/S flea at 100 mM by contact assay; assay type: functional; summary of the method: as §2
Mus musculus [13] = organism: Mus musculus; test: as §3; assay type: ADME; settings: microsomes
[14] = as §4; assay type: ADME, Canis lupus familiaris; settings: liver microsomes
[15] = read-out: LD50 (the source's name)

| SMILES | selectivity ratio [1] | pIC50 [3] | pIC50 (GABA receptor subunit) | Activity (Ctenocephalides felis [6]) [%] | LC50 (Ctenocephalides felis [5]; [15]) [µM] | Activity (Musca domestica [11]) [%] | Activity (Ctenocephalides felis [12]) [%] | further results |
| --- | --- | --- | --- | --- | --- | --- | --- | --- |
| CC1CCc2nn(-c3c(Cl)cc(C(F)(F)F)cc3Cl)cc21 (stereo unspecified) | 126 | 5.42 | 7.52 | 100 | – | – | – | Activity (Musca domestica [2]): 10%; LC50 (Ctenocephalides felis [4]): 3000 µM; LC50 (Ctenocephalides felis [5]; read-out: LC50): 10000 µM |
| FC1Cc2cn(-c3c(Cl)cc(C(F)(F)F)cc3Cl)nc2C1F (stereo unspecified) | 5 | 6.00 | 6.70 | 100 | – | – | – | half-life [7]: 0.373 h; LC50 (Musca domestica [2]): 79000 µM; CL (Canis familiaris [8]): Stable; CL (Mus musculus [9]): 255.1 pmol/min/mg; T1/2 (Canis familiaris [10]): Stable |
| FC(F)(F)c1cc(Cl)c(-n2cc3c(n2)CC(F)(F)C3(F)F)c(Cl)c1 | > 0.5 | 7.30 | > 7.00 | 100 | < 500 | – | – | – |
| FC1CCc2cn(-c3c(Cl)cc(C(F)(F)F)cc3Cl)nc21 (stereo unspecified) | 10 | 5.54 | 6.54 | 95 | 11000 | 85 | – | – |
| FC1CCc2nn(-c3c(Cl)cc(C(F)(F)F)cc3Cl)cc21 (stereo unspecified) | > 5 | < 5.00 | 5.77 | – | – | 7 | 36 | – |
| COC1CC(F)(F)c2nn(-c3c(Cl)cc(C(F)(F)F)cc3Cl)cc21 (stereo unspecified) | – | 5.43 | – | 100 | – | 22 | 3 | – |
| O=C1CC(F)(F)c2nn(-c3c(Cl)cc(C(F)(F)F)cc3Cl)cc21 | – | – | – | 40 | – | 6 | 1 | – |
| CC1(O)c2cn(-c3c(Cl)cc(C(F)(F)F)cc3Cl)nc2CC1(F)F (stereo unspecified) | 23 | 5.64 | – | 100 | 10000 | 72 | – | T1/2 (Mus musculus [13]): Stable; CL (Canis familiaris [8]): 296.9 pmol/min/mg; CL (Mus musculus [9]): Stable; half-life [14]: 8.45 h |
| FC1(F)Cc2cn(-c3c(Cl)cc(C(F)(F)F)cc3Cl)nc2C1 | 1 | 6.76 | 6.70 | 100 | 2000 | 87.9 | – | – |
| O=C1CCc2nn(-c3c(Cl)cc(C(F)(F)F)cc3Cl)cc21 | 42 | 4.70 | 6.33 | 16.5 | – | – | – | LC50 (Musca domestica [2]): 81000 µM |
| FC1c2nn(-c3c(Cl)cc(C(F)(F)F)cc3Cl)cc2C(F)(F)C1F (stereo unspecified) | – | 6.76 | – | 100 | < 500 | – | – | LC50 (Musca domestica [2]): 400 µM |
| COC1(C)c2cn(-c3c(Cl)cc(C(F)(F)F)cc3Cl)nc2CC1F (stereo unspecified) | 120 | 4.92 | 7.00 | 100 | 1800 | – | – | half-life [7]: 2.42 h; CL (Canis familiaris [8]): Stable; CL (Mus musculus [9]): 34.1 pmol/min/mg; T1/2 (Canis familiaris [10]): Stable |
| FC(F)(F)c1cc(Cl)c(-n2cc3c(n2)CCC3(F)F)c(Cl)c1 | < 10 | 6.00 | < 7.00 | 100 | 1000 | – | – | LC50 (Musca domestica [2]): 88000 µM |
| FC1Cc2nn(-c3c(Cl)cc(C(F)(F)F)cc3Cl)cc2C1(F)F (stereo unspecified) | > 10 | 6.00 | > 7.00 | 100 | 1000 | 100 | – | half-life [7]: 1.08 h; CL (Canis familiaris [8]): Stable; CL (Mus musculus [9]): 109.2 pmol/min/mg; T1/2 (Canis familiaris [10]): Stable |
| FC(F)(F)c1cc(Cl)c(-n2cc3c(n2)C(F)(F)CC3)c(Cl)c1 | – | 5.55 | – | 100 | 15000 | – | – | – |
| FC(F)(F)c1cc(Cl)c(-n2cc3c(n2)CCC3)c(Cl)c1 | 19 | 5.80 | – | 100 | – | – | – | Activity (Musca domestica [2]): 30%; LC50 (Ctenocephalides felis [4]): 7000 µM; LC50 (Ctenocephalides felis [5]; read-out: LC50): 8000 µM |
| O=C1c2cn(-c3c(Cl)cc(C(F)(F)F)cc3Cl)nc2CC1(F)F | – | – | – | 40 | – | 6 | 1 | – |
| O=C1c2cn(-c3c(Cl)cc(C(F)(F)F)cc3Cl)nc2CC1F (stereo unspecified) | 10 | 5.49 | 6.49 | 95.4 | – | 57.5 | 10.8 | – |
| FC(F)(F)c1cc(Cl)c(-n2cc3c(n2)C(F)(F)CC3(F)F)c(Cl)c1 | 4 | 6.52 | 7.13 | 100 | – | 93.9 | 60.7 | – |
| CC1(F)CC(F)(F)c2nn(-c3c(Cl)cc(C(F)(F)F)cc3Cl)cc21 (stereo unspecified) | – | < 5.00 | – | 100 | – | 16.7 | 3 | – |
| CC1(O)c2cn(-c3c(Cl)cc(C(F)(F)F)cc3Cl)nc2C(F)C1F (stereo unspecified) | > 28 | < 5.00 | – | 100 | 5000 | 100 | – | – |
